Measured values taken from ChEMBL document CHEMBL1155361, “Anti-oxidant, anti-fungal and anti-leishmanial activities of novel 3-[4-(1H-imidazol-1-yl) phenyl]prop-2-en-1-ones” (Eur J Med Chem, 2009).
In brackets after ≈: the same amount, converted by molar mass.

Columns and labels:
[1] = Antioxidant activity assessed as superoxide radical scavenging activity at 0.5 mM by NBT reduction assay; assay type: functional
How it was run: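 Superoxide generated by an NADH/phenazine methosulphate system. The mix held 40 µl of 280 µM NADH, 40 µl of 80 µM NBT, 20 µl of 8 µM PMS, 10 µl of 1 mM sample in DMSO, and 0.1 M phosphate buffer pH 7.4 (concentrations are of the added solutions). Ran at room temperature, read formazan at 560 nm, and calculated %RSA = 100 − (OD test/OD control × 100).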

[2] = system: Aspergillus fumigatus; assay: Antimicrobial activity against Aspergillus fumigatus at 100 ug/ml after 24 hrs by cup diffusion method; assay type: functional; details: for zone of inhibition at 100 µg/mL: read-out: DIZ
How it was run: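 Cup diffusion on potato dextrose agar plates inoculated with the fungus, with samples dissolved in DMSO. Incubated at 45 °C for A. fumigatus. Read the diameter of the clear zone of inhibition around the sample.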

[3] = system: Trichoderma viride; assay: Antimicrobial activity against Trichoderma viride at 100 ug/ml after 24 hrs by cup diffusion method; assay type: functional; details: for zone of inhibition at 100 µg/mL: read-out: DIZ
How it was run: (§1)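 Cup diffusion on fungus-inoculated potato dextrose agar plates, with samples in DMSO. Incubated at 30 °C. Read the diameter of the clear inhibition zone surrounding the sample.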

[4] = system: Yarrowia lipolytica; assay: Antimicrobial activity against Candida lipolytica at 100 ug/ml after 24 hrs by cup diffusion method; assay type: functional; details: for zone of inhibition at 100 µg/mL: read-out: DIZ; how it was run: as §1
[5] = system: Aspergillus niger; assay: Antimicrobial activity against Aspergillus niger at 100 ug/ml after 24 hrs by cup diffusion method; assay type: functional; details: for zone of inhibition at 100 µg/mL: read-out: DIZ; how it was run: as §1
[6] = system: Leishmania major; assay: Antileishmanial activity against Leishmania major promastigotes after 72 hrs; assay type: functional, organism-based
How it was run: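 Cultured Leishmania major parasites in M199 with 10% foetal bovine serum, 25 mM HEPES, and penicillin/streptomycin, at 24 °C with shaking. Harvested log-phase cells and diluted them to 2 × 10^6 cells/ml. Made 1 mg/ml DMSO stocks and serially diluted them in medium. Used DMSO as the negative control and amphotericin B as the positive control.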

Compound | Activity [1] | zone of inhibition at 100 µg/mL [2] | zone of inhibition at 100 µg/mL [3] | zone of inhibition at 100 µg/mL [4] | zone of inhibition at 100 µg/mL [5] | IC50 [6] | inhibition zone (IZ) [2] | inhibition zone (IZ) [3] | inhibition zone (IZ) [4] | inhibition zone (IZ) [5]
O=C(/C=C/c1ccc(-n2ccnc2)cc1)c1ccccc1F | 79.2% | 17 mm | 5 mm | 5 mm | 3 mm | 0.98 µg/mL (≈ 3.35 µM) | – | – | – | –
O=C(/C=C/c1ccc(-n2ccnc2)cc1)c1cc(Cl)ccc1Cl | 18.8% | 19 mm | 10 mm | 10 mm | 6 mm | 0.99 µg/mL (≈ 2.88 µM) | – | – | – | –
C[C@@H]1[C@H](O)[C@@H](C)/C=C/C=C/C=C/C=C/C=C/C=C/C=C/[C@H](O[C@@H]2O[C@H](C)[C@@H](O)[C@H](N)[C@@H]2O)C[C@@H]2O[C@](O)(C[C@@H](O)C[C@@H](O)[C@H](O)CC[C@@H](O)C[C@@H](O)CC(=O)O[C@H]1C)C[C@H](O)[C@H]2C(=O)O [AMPHOTERICIN B] | – | – | – | – | – | 0.56 µg/mL (≈ 0.606 µM) | – | – | – | –
O=C(/C=C/c1ccc(-n2ccnc2)cc1)c1ccccc1Cl | 70.4% | 19 mm | 5 mm | 5 mm | 5 mm | 0.93 µg/mL (≈ 3.01 µM) | – | – | – | –
COc1ccc(C(=O)/C=C/c2ccc(-n3ccnc3)cc2)cc1 | 66% | 17 mm | 6 mm | 6 mm | 3 mm | 0.98 µg/mL (≈ 3.22 µM) | – | – | – | –
O=C(/C=C/c1ccc(-n2ccnc2)cc1)c1ccc(Br)cc1 | 42.1% | 18 mm | 9 mm | 8 mm | 4 mm | 0.86 µg/mL (≈ 2.43 µM) | – | – | – | –
O=C(/C=C/c1ccc(-n2ccnc2)cc1)c1ccc(Cl)c(Cl)c1 | 0.4% | 10 mm | 6 mm | 7 mm | 2 mm | 0.99 µg/mL (≈ 2.88 µM) | – | – | – | –
O=C(/C=C/c1ccc(-n2ccnc2)cc1)c1ccc(Cl)c(Cl)c1Cl | 2.4% | 10 mm | 6 mm | 6 mm | 1 mm | 0.63 µg/mL (≈ 1.67 µM) | – | – | – | –
O=C(/C=C/c1ccc(-n2ccnc2)cc1)c1ccc(Cl)cc1Cl | 3.3% | 15 mm | 2 mm | 4 mm | 1 mm | 0.72 µg/mL (≈ 2.1 µM) | – | – | – | –
COc1cccc(C(=O)/C=C/c2ccc(-n3ccnc3)cc2)c1 | 83.9% | 16 mm | 8 mm | 7 mm | 3 mm | 0.98 µg/mL (≈ 3.22 µM) | – | – | – | –
O=C(/C=C/c1ccc(-n2ccnc2)cc1)c1ccc(Cl)cc1 | 90.1% | 20 mm | 9 mm | 10 mm | 8 mm | 0.92 µg/mL (≈ 2.98 µM) | – | – | – | –
O=C(/C=C/c1ccc(-n2ccnc2)cc1)c1cccc(F)c1F | 16.7% | 19 mm | 4 mm | 3 mm | 4 mm | 0.83 µg/mL (≈ 2.67 µM) | – | – | – | –
O=C(/C=C/c1ccc(-n2ccnc2)cc1)c1ccc(I)cc1 | 40.4% | 10 mm | 2 mm | 3 mm | 2 mm | 0.92 µg/mL (≈ 2.3 µM) | – | – | – | –
NYSTATIN | – | – | – | – | – | – | 22 mm | 17 mm | 16 mm | 10 mm
O=C(/C=C/c1ccc(-n2ccnc2)cc1)c1c(F)cccc1F | 69.5% | 15 mm | 5 mm | 7 mm | 4 mm | 0.97 µg/mL (≈ 3.13 µM) | – | – | – | –
O=C(/C=C/c1ccc(-n2ccnc2)cc1)c1ccc(F)c(F)c1 | 8.3% | 18 mm | 3 mm | 4 mm | 4 mm | 0.89 µg/mL (≈ 2.87 µM) | – | – | – | –
COc1ccc(C(=O)/C=C/c2ccc(-n3ccnc3)cc2)cc1OC | 51% | 10 mm | 4 mm | 4 mm | 3 mm | 0.82 µg/mL (≈ 2.45 µM) | – | – | – | –
CCCOC(=O)c1cc(O)c(O)c(O)c1 | 91.3% | – | – | – | – | – | – | – | – | –
O=C(/C=C/c1ccc(-n2ccnc2)cc1)c1c(Cl)cccc1Cl | 47.7% | 20 mm | 6 mm | 7 mm | 4 mm | 0.67 µg/mL (≈ 1.95 µM) | – | – | – | –
O=C(/C=C/c1ccc(-n2ccnc2)cc1)c1ccccc1Br | 76% | 18 mm | 2 mm | 3 mm | 4 mm | 0.86 µg/mL (≈ 2.43 µM) | – | – | – | –
O=C(/C=C/c1ccc(-n2ccnc2)cc1)c1ccccc1 | 81.9% | 18 mm | 3 mm | 4 mm | 4 mm | 0.91 µg/mL (≈ 3.32 µM) | – | – | – | –
O=C(/C=C/c1ccc(-n2ccnc2)cc1)c1ccc(F)cc1 | 64.5% | 1 mm | 1 mm | 1 mm | 2 mm | 0.71 µg/mL (≈ 2.43 µM) | – | – | – | –
O=C(/C=C/c1ccc(-n2ccnc2)cc1)c1cccc(O)c1 | 8.65% | 5 mm | 6 mm | 5 mm | 5 mm | 0.96 µg/mL (≈ 3.31 µM) | – | – | – | –
